For 19 compounds, IC50 and Activity results are on record in ChEMBL document CHEMBL1153826, “Synthesis of dammarane-type triterpene derivatives and their ability to inhibit HIV and HCV proteases” (Bioorg Med Chem, 2009).

pIC50: −log10 of the molar value. Calls of active or inactive are those of the source. The calls are words filed in the database; no cut-off is given here.

Broadly, the pIC50 is the IC50 on a negative log10 scale, so that one unit is a factor of ten. Read a low pIC50 as a high IC50.

One assay deals with Protease (Human immunodeficiency virus 1, UniProt Q9YQ12). The assay is described as follows: Inhibition of HIV1 protease by HPLC method.
Protease, sequence (Q9YQ12 whole entry): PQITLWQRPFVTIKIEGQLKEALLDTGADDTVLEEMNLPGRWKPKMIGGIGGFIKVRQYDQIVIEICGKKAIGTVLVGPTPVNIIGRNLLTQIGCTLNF
Assay [1] can be described thus: Inhibition of HCV protease by fluorometric method. The arrangement: species or system Hepacivirus hominis.
The target of a further assay is T1, Renin (Homo sapiens) (UniProt P00797).
T1 sequence (whole entry): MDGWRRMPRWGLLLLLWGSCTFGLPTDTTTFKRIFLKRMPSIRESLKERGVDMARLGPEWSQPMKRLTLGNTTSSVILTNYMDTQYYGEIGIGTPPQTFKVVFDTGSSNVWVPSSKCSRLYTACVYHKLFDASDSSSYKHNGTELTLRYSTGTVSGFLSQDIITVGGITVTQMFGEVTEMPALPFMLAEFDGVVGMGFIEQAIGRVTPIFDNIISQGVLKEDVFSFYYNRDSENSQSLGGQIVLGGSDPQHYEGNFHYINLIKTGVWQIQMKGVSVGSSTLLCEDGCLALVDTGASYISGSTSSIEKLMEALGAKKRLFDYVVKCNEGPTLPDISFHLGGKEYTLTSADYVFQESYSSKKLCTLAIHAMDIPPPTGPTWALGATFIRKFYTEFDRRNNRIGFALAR
Briefly: Inhibition of renin up to 1 ug/mL. The note with it: in the assay text read “1 mg/mL” for “1 ug/mL”. The gist of the method:
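Recombinant renin was mixed with the compound in DMSO in 384-well plates. Fresh FRET peptide substrate Arg-Glu(EDANS)-[…]Dabcyl)-Arg was added, then rotated 30 min at 37 °C. Read-out was fluorometric, with inhibition calculated as in the HCV protease assay. Ac-HPFV-(Sta)-LF-NH2 was the positive control.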

Assay [2] in a line: Inhibition of trypsin up to 1 ug/mL. Conditions: in the assay text read “1 mg/mL” for “1 ug/mL”. The gist of the method:
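Trypsin was mixed with the compound in DMSO and assay buffer in 384-well plates. Fresh HiLyte Fluor 488-labeled casein substrate was added with rotary shaking, then incubated 30 min at 37 °C. Fluorescence was read and inhibition calculated as in the HCV protease assay. Soybean trypsin–chymotrypsin inhibitor was the positive control.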

Turning to `COC(=O)[C@@]1(O)C[C@]2(C)[C@H]3C[C@@H](O)[C@@H]4[C@@H]([C@@]5(C)CCCC(C)(C)O5)CC[C@@]4(C)[C@]3(C)CC[C@H]2C1(C)C`, the pIC50 (against Protease; in assay [1]) was under 3.70 in each case.
Turning to `CC1(C)CCC[C@](C)([C@H]2CC[C@]3(C)[C@@H]2[C@H](O)C[C@@H]2[C@@]4(C)C[C@](O)(C(=O)O)C(C)(C)[C@@H]4C(=O)C[C@]23C)O1`, the pIC50 is 4.52 against Protease and under 3.67 in assay [1].
The like results for `CC1(C)CCC[C@](C)([C@H]2CC[C@]3(C)[C@@H]2C(=O)C[C@@H]2[C@@]4(C)CCC(=O)C(C)(C)[C@@H]4C(=O)C[C@]23C)O1` were, in that order, 4.62 and under 3.67.
As to `CC1(C)CCC[C@](C)([C@H]2CC[C@]3(C)[C@@H]2C(=O)C[C@@H]2[C@@]4(C)CC[C@H](OC(=O)CC(C)(C)C(=O)O)C(C)(C)[C@@H]4[C@@H](OC(=O)CC(C)(C)C(=O)O)C[C@]23C)O1`, the values for the pIC50 (on Protease; in assay [1]) were 4.96 and 4.72, respectively. The result (at Renin (Homo sapiens); in assay [2]) was inactive.
On to `CC1(C)CCC[C@](C)([C@H]2CC[C@]3(C)[C@@H]2[C@H](O)C[C@@H]2[C@@]4(C)CC[C@H](OC(=O)CC(C)(C)C(=O)O)C(C)(C)[C@@H]4CC[C@]23C)O1`, for which the pIC50 against Protease was 5.57; in assay [1], 4.52. The result (on Renin (Homo sapiens); in assay [2]) was inactive.
Take `CC1(C)CCC[C@](C)([C@H]2CC[C@]3(C)[C@@H]2[C@H](O)C[C@@H]2[C@@]4(C)CC[C@H](O)C(C)(C)[C@@H]4[C@@H](OC(=O)CC(C)(C)C(=O)O)C[C@]23C)O1`: the pIC50 against Protease is 5.57; in assay [1] it was under 3.78. Also, the result (on Renin (Homo sapiens); in assay [2]) was inactive.
For the compound `CC1(C)CCC[C@](C)([C@H]2CC[C@]3(C)[C@@H]2[C@H](O)C[C@@H]2[C@@]4(C)CC[C@H](OC(=O)CC(C)(C)C(=O)O)C(C)(C)[C@@H]4[C@@H](OC(=O)CC(C)(C)C(=O)O)C[C@]23C)O1`, the results for the pIC50 (against Protease; in assay [1]) were 5.27 and 5.74, respectively. Further, the result (at Renin (Homo sapiens); in assay [2]) was inactive.
With `CC1(C)CCC[C@](C)([C@H]2CC[C@]3(C)[C@@H]2[C@H](O)C[C@@H]2[C@@]4(C)C[C@](O)(C(=O)O)C(C)(C)[C@@H]4CC[C@]23C)O1`, the pIC50 against Protease was 5.00; in assay [1], under 3.69.
As for `CC1(C)CCC[C@](C)([C@H]2CC[C@]3(C)[C@@H]2C(=O)C[C@@H]2[C@@](C)(CC(=O)O)[C@H](C(C)(C)C(=O)O)CC[C@]23C)O1`, the pIC50 was 4.64 at Protease and 5.04 in assay [1]. In addition, the result (at Renin (Homo sapiens); in assay [2]) was inactive.
Turning to `CC1(C)CCC[C@](C)([C@H]2CC[C@]3(C)[C@@H]2[C@H](O)C[C@@H]2[C@@]4(C)CC[C@H](O)C(C)(C)[C@@H]4[C@@H](O)C[C@]23C)O1` [PANAXATRIOL], the pIC50 (against Protease; in assay [1]) was under 3.68 throughout.
On to `CC1(C)CCC[C@](C)([C@H]2CC[C@]3(C)[C@@H]2[C@H](O)C[C@@H]2[C@@]4(C)CC[C@H](O)C(C)(C)[C@@H]4CC[C@]23C)O1` [PANAXADIOL], for which the pIC50 (against Protease; in assay [1]) was under 3.66 in each case.
For the compound `CC1(C)CCC[C@](C)([C@H]2CC[C@]3(C)[C@@H]2[C@H](O)C[C@@H]2[C@@]4(C)C=C(O)C(=O)C(C)(C)[C@@H]4CC[C@]23C)O1`, the pIC50 at Protease was 4.55; in assay [1], under 3.67.
With `CC1(C)CCC[C@](C)([C@H]2CC[C@]3(C)[C@@H]2[C@H](O)C[C@@H]2[C@@](C)(CC(=O)O)[C@H](C(C)(C)C(=O)O)CC[C@]23C)O1`, the values for the pIC50 (at Protease; in assay [1]) were 4.92 and under 3.70, respectively. In addition, the outcome (on Renin (Homo sapiens); in assay [2]) was inactive.
`CC1(C)CCC[C@](C)([C@H]2CC[C@]3(C)[C@@H]2C(=O)C[C@@H]2[C@@]4(C)CC[C@H](OC(=O)CC(C)(C)C(=O)O)C(C)(C)[C@@H]4CC[C@]23C)O1`: the pIC50 against Protease is 5.19; in assay [1] it was 4.21. Further, the result (at Renin (Homo sapiens); in assay [2]) was inactive.
For the compound `COC(=O)[C@@]1(O)C[C@]2(C)[C@H]3C[C@@H](O)[C@@H]4[C@@H]([C@@]5(C)CCCC(C)(C)O5)CC[C@@]4(C)[C@]3(C)CC(=O)[C@H]2C1(C)C`, the pIC50 (at Protease; in assay [1]) was under 3.71 throughout.
On to `CC1(C)CCC[C@](C)([C@H]2CC[C@]3(C)[C@@H]2[C@H](O)C[C@@H]2[C@@]4(C)CCC(=O)C(C)(C)[C@@H]4C(=O)C[C@]23C)O1`, for which the figures for the pIC50 (against Protease; in assay [1]) were 4.37 and under 3.67, respectively.
The like results for `CC1(C)CCC[C@](C)([C@H]2CC[C@]3(C)[C@@H]2C(=O)C[C@@H]2[C@@]4(C)CCC(=O)C(C)(C)[C@@H]4CC[C@]23C)O1` were, in that order, under 3.66 and 4.14.
The like results for `CC1(C)CCC[C@](C)([C@H]2CC[C@]3(C)[C@@H]2[C@H](O)C[C@@H]2[C@@]4(C)CCC(=O)C(C)(C)[C@@H]4CC[C@]23C)O1` were, in that order, 4.40 and under 3.66.
On to `CC1(C)CCC[C@](C)([C@H]2CC[C@]3(C)[C@@H]2[C@H](O)C[C@@H]2[C@@]4(C)CC[C@H](OC(=O)CC(C)(C)C(=O)O)C(C)(C)[C@@H]4[C@@H](O)C[C@]23C)O1`, for which the negative logarithm of the IC50 (pIC50) was 5.41 against Protease and under 3.78 in assay [1]. Moreover, the result (on Renin (Homo sapiens); in assay [2]) was inactive.
